Our source for the inhibition values is PubChem BioAssay AID651740 (Broad Institute, 2012).

The whole screen tested about 5,600 compounds, of which about 1,200 (21%) were called active. About 3% were inconclusive and are not listed. Not all results are given here. Values without a mark were called inactive.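 The calls were made as follows: active = mean inhibition above about 95%, with at least 55% of replicates also reaching it (limit read from the data); inconclusive = meets just one of the two conditions; inactive = meets neither condition.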

This assay can be described thus: inhibitors of intracellular T. cruzi replication, confirmation, NIH3T3 host cells, beta-gal parasites, cherry-pick, set 2 (AID 651740).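 Also: plate controls were neutral control median for no effect and positive control median for full effect.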 The following applies: T. cruzi beta-gal in NIH3T3, GalScreen luminescence, 90 h; at 2.09 µM; hits give high values. The method, boiled down:
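Test system: mouse NIH/3T3 fibroblasts infected with beta-galactosidase T. cruzi Tulahuen C4; Probe or stimulus: 5000 trypomastigotes per well; Measured by: GalScreen luminescence (substrate 1:25 in Buffer B) after cell lysis; Incubation: 3 h host cell attachment, then ≥90 h compound-parasite co-culture, 60 min GalScreen; Dosing: single point, 100 nL compound in DMSO pinned per well.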
Take `OC[C@@H]1[C@H](c2ccc(C#CC3(O)CCCC3)cc2)[C@H]2CN(Cc3cncnc3)CCCCN12`: the inhibition – broadly, the change of the read-out against control, counted positive when it falls – was 79.8%.
Take `C[C@@H]1CN([C@@H](C)CO)C(=O)c2cc(C#Cc3ccccc3)cnc2O[C@H]1CN(C)C(=O)c1ccccn1`: the inhibition is 62.8%.
Regarding `N#C[C@H]1[C@@H](c2ccc(C3=CCCCC3)cc2)[C@@H](CO)N1C(=O)NC1CCCCC1`, the inhibition is 59.4%.
Turning to `CN1C(=O)c2cc(NC(=O)c3cnccn3)ccc2OC[C@@H]2O[C@H](CC(=O)N[C@@H]3CCN(Cc4ccccc4)C3)CC[C@@H]21`, the inhibition was 93.2%.
Regarding `C[C@@H]1CN([C@H](C)CO)C(=O)c2cccc(NC(=O)NC3CCCCC3)c2O[C@H]1CN(C)Cc1ccc(C(F)(F)F)cc1`, the inhibition was 106% (active).
Turning to `CN1c2ccc(-c3ccccc3)cc2[C@H]2[C@H](CCN2C(=O)Cc2ccccn2)[C@H]1CO`, the inhibition was 72.9%.
With `C[C@H]1CN([C@@H](C)CO)C(=O)c2ccccc2-c2ccccc2CO[C@@H]1CN(C)S(=O)(=O)c1ccc(C(F)(F)F)cc1`, the inhibition is 71.5%.
On to `O=C(Nc1ccc(Cl)cc1)N[C@@H]1CC[C@@H](CCNC(=O)c2ccccc2F)O[C@H]1CO`, for which the inhibition is 36.4%.
For `O=C(Nc1ccccc1)N1CCCCN2[C@H](CO)[C@@H](c3ccc(C#Cc4ccccn4)cc3)[C@H]2C1`, the inhibition was 39.3%.
In the case of `C[C@@H]1CN([C@@H](C)CO)C(=O)c2cc(NC(=O)Nc3ccc4c(c3)OCO4)ccc2O[C@@H]1CN(C)Cc1ccc(Oc2ccccc2)cc1`, the inhibition was -1.56%.
Consider `COCC#Cc1ccc([C@@H]2[C@H](CO)N3CCCCN(C(=O)CN(C)C)C[C@@H]23)cc1`, for which the inhibition is 29.5%.
`C[C@@H]1CN([C@H](C)CO)C(=O)c2cc(-c3cncnc3)cnc2O[C@H]1CN(C)C(=O)Nc1ccc2c(c1)OCO2`: the inhibition was -52%.
As to `O=C(C[C@H]1CC[C@@H]2[C@H](COC[C@H](O)CN2Cc2ccc(Oc3ccccc3)cc2)O1)N1CCN(c2ccccc2)CC1`, the inhibition was 21.7%.
The figure for `O=S(=O)(Cc1ccccc1)N1CCCCN2[C@@H](CO)[C@H](c3ccc(-c4cccnc4)cc3)[C@@H]2C1` is 62.1%; for `C/C=C/c1ccc([C@H]2[C@H]3CN(S(=O)(=O)c4ccccc4)CCCCN3[C@H]2CO)cc1` it is 40.8%; for `C[C@@H]1CN([C@@H](C)CO)S(=O)(=O)c2ccc(C#CCC3CCCC3)cc2O[C@H]1CN(C)C(=O)CC1CC1` it is 64.9%.
With `CCCC#Cc1ccc2c(c1)O[C@H](CN(C)C(=O)CC)[C@@H](C)CN([C@H](C)CO)S2(=O)=O`, the inhibition was 38.5%.
The figure for `CC(C)C#Cc1ccc2c(c1)O[C@H](CN(C)Cc1ccccc1)[C@H](C)CN([C@@H](C)CO)S2(=O)=O` is 105% (active).
Regarding `COc1ccc(NC(=O)Nc2ccc3c(c2)C(=O)N([C@H](C)CO)C[C@H](C)[C@H](CN(C)S(=O)(=O)c2ccc(Cl)cc2)OCCCC[C@H](C)O3)cc1`, the inhibition was 107% (active).
Regarding `COc1ccccc1C#Cc1ccc([C@@H]2[C@H](CO)N3CCCCN(C(=O)C4CC4)C[C@@H]23)cc1`, the inhibition is 64.4%.
With `CCC(=O)N1CC[C@@H]2[C@@H](CO)N(C)c3ccc(-c4cccc(OC)c4)cc3[C@@H]21`, the inhibition is 91.1%.
Turning to `C[C@H]1CCCCO[C@H](CN(C)S(=O)(=O)c2ccc(Cl)cc2)[C@@H](C)CN([C@@H](C)CO)C(=O)c2cc(NC(=O)Nc3ccc4c(c3)OCO4)ccc2O1`, the inhibition is 105% (active).
For `CC(C)CC#Cc1cnc2c(c1)C(=O)N([C@@H](C)CO)C[C@@H](C)[C@H](CN(C)C(=O)Cc1ccncc1)O2`, the inhibition is 29.7%.
For `COc1ccc(S(=O)(=O)N(C)C[C@H]2Oc3c(NC(=O)Nc4cccc5ccccc45)cccc3C(=O)N([C@@H](C)CO)C[C@H]2C)cc1`, the inhibition is 90.2%.
For the molecule `C[C@@H]1CN([C@@H](C)CO)C(=O)c2cc(NC(=O)Nc3ccc(C(F)(F)F)cc3)ccc2O[C@@H](C)CCCCO[C@H]1CN(C)C(=O)c1ccccc1`, the inhibition is 69.7%.
The figure for `CCCNC(=O)N(C)C[C@@H]1Oc2ncc(C#Cc3ccccc3F)cc2C(=O)N([C@@H](C)CO)C[C@H]1C` is 94.5%.
For the molecule `COc1ccc(S(=O)(=O)N2CCCCN3[C@H](CO)[C@@H](c4ccc(C#CC(C)C)cc4)[C@H]3C2)cc1`, the inhibition is 79.7%.
On to `COc1cccc(S(=O)(=O)N2CCCCN3[C@H](CO)[C@H](c4ccc(C#CC5CC5)cc4)[C@H]3C2)c1`, for which the inhibition was 102% (active).
Take `C[C@@H]1CN([C@@H](C)CO)C(=O)Cc2cc(NC(=O)C3CCCCC3)ccc2O[C@@H]1CN(C)Cc1ccc(C(=O)Nc2ccccc2N)cc1`: the inhibition is 83.7%.
On to `O=S(=O)(c1ccccc1)N1CC[C@@H]2[C@H]1c1cc(C#Cc3cccc(F)c3)ccc1N[C@@H]2CO`, for which the inhibition was 92.6%.
On to `C[C@H]1CN([C@@H](C)CO)S(=O)(=O)c2ccc(C#CC3CCCC3)cc2O[C@@H]1CN(C)C(=O)c1cccc(F)c1`, for which the inhibition was 100% (active).
As to `COc1ccccc1-c1ccc2c(c1)O[C@H](CN(C)S(=O)(=O)c1ccc(C)cc1)[C@@H](C)CN([C@H](C)CO)S2(=O)=O`, the inhibition is 91.3%.
For the molecule `COCC(=O)N1CC[C@@H]2[C@@H](CO)Nc3ccc(-c4cccc(C#N)c4)cc3[C@@H]21`, the inhibition is 30.7%.
Take `O=C(C1CCC1)N1CCCCN2[C@H](CO)[C@H](c3ccc(-c4ccncc4)cc3)[C@@H]2C1`: the inhibition is 24.4%.
The figure for `C[C@H]1CN([C@@H](C)CO)C(=O)c2cc(NC(=O)Nc3ccc4c(c3)OCO4)ccc2O[C@@H]1CN(C)Cc1ccc(Oc2ccccc2)cc1` is 66.6%; for `O=S(=O)(c1ccccc1)N1CC[C@@H]2[C@@H](CO)Nc3ccc(-c4ccccc4F)cc3[C@@H]21` it is 98.3% (active).
On to `Cc1ccccc1-c1ccc([C@@H]2[C@H](CO)N3CCCCN(S(=O)(=O)c4ccc(F)cc4)C[C@@H]23)cc1`, for which the inhibition is 62.4%.
On to `COc1cccc(S(=O)(=O)N2C[C@@H](O)COC[C@@H]3O[C@H](CC(=O)Nc4ccccc4)CC[C@H]32)c1`, for which the inhibition was 1.83%.
For `CC(C)NC(=O)Nc1ccc2c(c1)C(=O)N([C@H](C)CO)C[C@H](C)[C@H](CN(C)C(=O)Nc1ccc(C(F)(F)F)cc1)OCCCC[C@@H](C)O2`, the inhibition was 94%.
Turning to `C[C@H](CO)N1C[C@H](C)[C@@H](CN(C)C(=O)C2CCCCC2)Oc2cc(-c3ccccc3)ccc2S1(=O)=O`, the inhibition is 68.2%.
`C[C@@H]1CCCCO[C@H](CN(C)S(=O)(=O)c2ccc(F)cc2)[C@H](C)CN([C@@H](C)CO)C(=O)c2cc(NS(=O)(=O)c3ccccc3)ccc2O1`: the inhibition is 47.8%.
Take `C[C@@H]1CN([C@@H](C)CO)S(=O)(=O)c2ccc(C#CCN(C)C)cc2O[C@H]1CN(C)C(=O)C1CC1`: the inhibition was 98.9% (active).
Then `C[C@@H]1CN([C@@H](C)CO)C(=O)c2cc(NC(=O)Nc3cccc4ccccc34)ccc2O[C@H]1CN(C)Cc1ccc(Oc2ccccc2)cc1`, with 106% (active); and `CN1C(=O)c2cc(NC(=O)c3cnccn3)ccc2OC[C@@H]2O[C@@H](CC(=O)N[C@H]3CCN(Cc4ccccc4)C3)CC[C@H]21`, with 32.2%.
On to `C[C@@H]1CCCCO[C@H](CN(C)Cc2ccc(Cl)c(Cl)c2)[C@H](C)CN([C@@H](C)CO)C(=O)c2cc(NC(=O)C3CCCCC3)ccc2O1`, for which the inhibition was 110% (active).
As for `C[C@@H]1CN([C@@H](C)CO)C(=O)c2cc(NC(=O)Nc3cccc4ccccc34)ccc2O[C@@H](C)CCCCO[C@H]1CN(C)Cc1ccccc1`, the inhibition was 94.8%.
For `Cc1ccccc1-c1ccc([C@H]2[C@H]3CN(S(=O)(=O)c4ccc(F)cc4)CCCCN3[C@H]2CO)cc1`, the inhibition is 93.8%.
Consider `C[C@H](CO)N1C[C@H](C)[C@H](CN(C)C(=O)Nc2cccc3ccccc23)Oc2ncc(C#Cc3ccccc3)cc2C1=O`, for which the inhibition is 59.1%.
On to `O=S(=O)(Cc1ccccc1)N1CCCCN2[C@@H](CO)[C@@H](c3ccc(-c4ccc(F)cc4)cc3)[C@@H]2C1`, for which the inhibition was 104% (active).
Turning to `CC(C)CC#Cc1ccc2c(c1)O[C@H](CN(C)C(=O)C1CC1)[C@@H](C)CN([C@@H](C)CO)S2(=O)=O`, the inhibition is 58.8%.
With `C[C@@H]1CN([C@H](C)CO)C(=O)c2cc(NC(=O)Nc3ccc(F)cc3)ccc2O[C@@H](C)CCCCO[C@H]1CN(C)Cc1ccc(Cl)c(Cl)c1`, the inhibition is 114% (active).
As for `C[C@@H]1CN([C@H](C)CO)S(=O)(=O)c2ccc(C#Cc3ccncc3)cc2O[C@@H]1CN(C)S(=O)(=O)c1ccc(F)cc1`, the inhibition is 22.2%.
For the molecule `CC(C)NC(=O)N1[C@H](C#N)[C@H](c2ccc(C#CC3CCCCC3)cc2)[C@H]1CO`, the inhibition was 117% (active).
For the molecule `CCCN(C)C[C@H]1Oc2cc(C#CC3CCCC3)ccc2S(=O)(=O)N([C@H](C)CO)C[C@@H]1C`, the inhibition is 68.9%.
For `Cc1ccc(S(=O)(=O)N(C)C[C@H]2OCCCC[C@H](C)Oc3ccc(NC(=O)Cc4ccccc4)cc3C(=O)N([C@@H](C)CO)C[C@@H]2C)cc1`, the inhibition was 95%.
Consider `OC[C@@H]1[C@H](c2ccc(C#Cc3ccccc3)cc2)[C@@H]2CN(Cc3cncnc3)CCCCN12`, for which the inhibition was 90.4%.
As for `C[C@H]1CN([C@@H](C)CO)C(=O)c2cccc(NS(=O)(=O)c3cn(C)cn3)c2O[C@@H]1CN(C)CC1CCCCC1`, the inhibition is 29.6%.
As for `C[C@@H]1CN([C@H](C)CO)C(=O)c2cc(/C=C/c3ccccc3)cnc2O[C@@H]1CN(C)Cc1ccncc1`, the inhibition is 2.78%.
Turning to `C[C@H]1CCCCO[C@H](CN(C)Cc2ccccc2)[C@@H](C)CN([C@@H](C)CO)C(=O)c2cc(NC(=O)NC3CCCCC3)ccc2O1`, the inhibition is 43.1%.
Take `COCC(=O)N1[C@H](CO)[C@@H](c2ccc(C#Cc3ccccc3F)cc2)[C@@H]1C#N`: the inhibition is 72.9%.
On to `COc1ccccc1C#Cc1ccc([C@@H]2[C@H](CO)N3CCCCN(C(=O)C4CCCC4)C[C@@H]23)cc1`, for which the inhibition was 98.1% (active).
Then `C[C@H](O)C#Cc1ccc([C@@H]2[C@H]3CN(S(=O)(=O)c4ccccc4)CCCCN3[C@H]2CO)cc1`, with -19.2%; and `C[C@H]1CN([C@@H](C)CO)S(=O)(=O)c2ccc(C#CCN(C)C)cc2O[C@@H]1CN(C)Cc1ccc(F)cc1`, with 93.3%.
As for `C[C@H]1CN([C@@H](C)CO)C(=O)Cc2cc(NC(=O)Cc3cn(C)c4ccccc34)ccc2O[C@@H]1CN(C)Cc1ccc(C(F)(F)F)cc1`, the inhibition is 43.7%.
The figure for `C[C@@H]1CN([C@@H](C)CO)S(=O)(=O)c2ccc(-c3cccc(F)c3)cc2O[C@@H]1CN(C)S(=O)(=O)c1ccccc1` is 94.1%; for `O=C(c1cnccn1)N1CC[C@@H]2[C@H](CO)Nc3ccc(-c4cccc(F)c4)cc3[C@@H]21` it is 87.3%.
